ChEMBL document CHEMBL1123492, “Carboxyl-modified amino acids and peptides as protease inhibitors” (J Med Chem, 1986)

Experiments:
[1] = Michaelis constant against leucine aminopeptidase-C
[2] = Michaelis constant against Leucine aminopeptidase-M
[3] = test system: NCC(=O)NC(Cc1ccccc1)C(=O)Nc1ccc([N+](=O)[O-])cc1; test: Michaelis constant against Dipeptidyl aminopeptidase 1
Procedure, shortened: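 Cathepsin C diluted 1:200 daily in ice-cold 50 mM citrate pH 5 with 10 mM cysteamine. Gly-Phe p-nitroanilide hydrolysis at 37 °C read at 405 nm (Δε 9900 M⁻¹ cm⁻¹), started by adding substrate to prewarmed enzyme/inhibitor. Irreversible inhibition: enzyme preincubated with varied inhibitor levels, aliquots diluted into substrate over time. k_app from ln(% activity) vs time; Ki and k2 from 1/k_app vs 1/[I].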

Row | Molecule | Km [1] [µM] | Km [2] [µM] | Km [3] [µM]
1 | CC(C)C[C@H](N)C(=O)Nc1ccc([N+](=O)[O-])cc1 | 2100 | 600 | 
2 | Dipeptidyl peptidase 1 (Homo sapiens), P53634 |  |  | 3100
